CHOP inh = inhibitors of CHOP promoter induction, primary screen, cell-based, unfolded protein response, luciferase reporter | inhibition, % at 10 µM | AID 2732, 2010 | CHO-K1 CHOP-promoter luciferase, tunicamycin-induced, 15-18 h | hit rate 3.8% among 220,000;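 active means compounds that reduced the stress-induced luciferase reporter signal by more than about 70% of percent inhibition, limit read from the data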;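 further: 0% = tunicamycin plus vehicle and 100% = wells without tunicamycin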
697 NFkB inh = inhibitors of PMA/ionomycin-induced NF-kB reporter, 697 cells, primary screen, B-cell NF-kB inhibitor project, cell-based, luminescence, uHTS. 697 B-cell NF-kB luciferase reporter, 16 h. inhibition, % at 4 µM. hit rate 0.33% among 330,000; in the data active means inhibition above about 35%
UPR XBP1 act = activators of adaptive XBP1 UPR arm, primary screen, cell-based, CHO-XBP1 luciferase reporter, luminescence, uHTS; hit rate 0.33% among 330,000; activation, % at 20 µM; IRE1-XBP1 UPR activation; percent of tunicamycin response, DMSO as zero; AID 463104, 2010;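 active means versus positive control, 20 µM dose yields 30% or more activation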;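 further: 100% = tunicamycin at 10 µg/mL and 0% = DMSO only wells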
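Material: CHO cell line with stable XBP1 luciferase reporter; schedule: 16-18 h cell attachment at 37 °C, then 6 h compound exposure; signal: glow luminescence from Steady-Glo reagent; medium: serum-containing F12 medium, 10% FBS; benchmarks: tunicamycin 10 µg/mL and vehicle-only wells; read-out: percent activation relative to tunicamycin reference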
Jurkat NFkB inh = inhibitors of induced NF-kB luciferase reporter, primary screen, TCR NF-kB activation inhibitor project, cell-based, luminescence, uHTS; Jurkat, PMA/ionomycin-induced NF-kB luciferase reporter; inhibition, % at 4 µM; hit rate 0.53% among 330,000; in the data active means inhibition above about 50%
CHOP UPR activ = activators of apoptotic CHOP UPR arm, primary screen, cell-based, CHO-CHOP luciferase reporter, luminescence, uHTS; UPR activation; percent of tunicamycin response over DMSO baseline; activation, % at 10 µM; hit rate 0.34% among 330,000; AID 449763, 2010;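 active means at 10 µM dose, activation of 40% or more, normalized to positive control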;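 further: 100% = tunicamycin at 10 µg/mL and 0% = DMSO alone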
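Assay system: CHO-CHOP cells, stable luciferase reporter of PERK-eIF2a-CHOP signalling / Buffer or medium: F12 plus 10% serum / Compound dosing: one dose, 10 µM in 0.5% DMSO / Times: 6 h compound treatment, 37 °C / Technique: luciferase luminescence / Read-out: % reporter activation, DMSO baseline versus tunicamycin full activation / Benchmarks: tunicamycin and DMSO controls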
Jurkat NFkB conf = PMA/ionomycin-induced NF-kB reporter inhibitors, Jurkat retest, confirmation, T-cell NF-kB inhibitor project, cell-based, luminescence, single concentration; shares compounds with Jurkat NFkB inh; Jurkat NF-kB luciferase, 16 h; inhibition, % at 4 µM; hit rate 27% among 2,700;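 active means inhibition reaching about 45% at 4 µM in either replicate, limit read from the data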;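 further: plate controls were PMA/ionomycin stimulated DMSO wells for no effect and unstimulated DMSO wells for full effect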
* marks the source's active call; other numbers are inactive results; . = not tested or not shown. Shown is part of a subset that was picked to be rich in hits.

SMILES	CHOP inh	697 NFkB inh	UPR XBP1 act	Jurkat NFkB inh	CHOP UPR activ	Jurkat NFkB conf
Cc1cccc(OCCCN2CCCCCC2)c1	-12	21	-2	7	1	.
CCCCN(C(=O)Cc1ccc2c(c1)OCCO2)c1c(N)n(CCC)c(=O)[nH]c1=O	.	9	-2	10	0	.
O=C(COC(=O)c1cc(-c2cccc(Br)c2)nc2ccccc12)NCC1CCCO1 (centres undefined)	41	12	-2	7	-1	.
Cc1c(C(=O)Nc2ccccc2-c2ccccc2)cccc1[N+](=O)[O-]	9	12	-1	-4	0	.
Cc1ccc(-c2onc3ccc(C(=O)O)cc23)cc1	.	-56	-15	52*	-5	-1
N#Cc1cc2cc3c(cc2nc1SCC(=O)N1CCCC1)OCCO3	.	-65	-2	-167	1	-24
COc1ccc(Nc2oc(-c3ccc(OC)cc3)nc2C#N)cc1	-12	-147	9	-58	9	.
COc1ccc(C(=O)C(CCCCC(CN(C)C)C(=O)c2ccc(OC)cc2)CN(C)C)cc1 (centres undefined)	-21	9	2	20	0	.
CC(C)Nc1ccc(C(CC(N)=O)NC(=O)c2ccc(Br)cc2)cc1[N+](=O)[O-] (centres undefined)	-3	-3	-2	59*	1	45
CCOc1ccc2[nH]c3c(N4CCc5ccccc5C4)ncnc3c2c1	11	-24	6	52*	5	21
Cc1ccc(-n2ncc3c(N4CCCC4)ncnc32)c(C)c1	-23	-43	-2	-25	4	.
Cc1ccc(C(=O)O/N=C(\N)c2ccccn2)c(Cl)c1	.	-8	-13	65*	-12	79*
CCCC(=O)NC(c1ccc(OC)cc1)c1ccc2cccnc2c1O (centres undefined)	82*	-17	4	62*	3	60*
Fc1ccc2[nH]c3c(N4CCc5ccccc5C4)ncnc3c2c1	73*	30	0	50*	8	63*
Cc1ccc(NC(=O)c2nnn(-c3ccc4c(c3)OCCO4)c2N)cc1	.	-132	7	-109	5	.
CCOC(=O)c1sc2nc(-c3cccnc3)ccc2c1N	-18	-147	1	-182	2	-69
O=c1c2ccccc2oc2ccc(Oc3ccccc3)cc12	.	-224	4	-160	5	-121
O=C(/C=C/c1ccco1)Nc1cc(Cl)ccc1C(=O)O	0	5	1	3	1	.
CC(NCC(O)COc1ccccc1)C1COc2ccccc2O1 (centres undefined)	.	-15	-2	-10	1	.
CCc1nn(C(C)C(=O)N2CCN(c3ccc(OC)cc3)CC2)c(=O)c2cc3occc3n12 (centres undefined)	.	-37	-4	40	-1	.
O=C(c1c(Cl)nc2sccn12)N1CCN(c2cccc(Cl)c2)CC1	.	-4	0	61*	-2	47
Cc1cccc(C)c1N(CC(O)Cn1c2ccccc2c2ccccc21)S(C)(=O)=O (centres undefined)	43	5	3	-2	3	.
CC(C)(C)[C@H](N)C(=O)N[C@H]1CCC2C3CC=C4C[C@@H](O)CC[C@]4(C)C3CC[C@@]21C (some centres undefined)	.	8	-4	61*	32	37
Cc1cc(C(=O)CSc2nnc(N)s2)c(C)n1Cc1cccs1	45	-150	-4	-150	-4	-53
COC(=O)C1=C(CN2CCCc3ccccc32)NC(=O)NC1c1ccc(F)cc1 (centres undefined)	69	1	-10	54*	-9	79*
SMILES	CHOP inh	697 NFkB inh	UPR XBP1 act	Jurkat NFkB inh	CHOP UPR activ	Jurkat NFkB conf
CCOc1ccccc1NC(=O)c1ccccc1-c1nc(-c2ccccc2OC)no1	8	13	-1	-12	-2	.
COc1ccc(NC(=O)c2ccc3c(c2)N(C)CCS3)cc1	.	-10	3	-111	0	.
O=c1c2oc3ccccc3c2ncn1Cc1ccc(F)cc1	30	-2	4	-16	3	.
c1ccc(N2CCN(c3cnc4ccccc4n3)CC2)cc1	-25	-185	-6	-152	3	-98
O=C1NC(=S)N/C1=C/c1ccc(-c2c(Br)cc([N+](=O)[O-])cc2Br)o1	32	.	.	.	.	.
C/C(=N\Nc1nncc2ccccc12)c1cccc(OC(F)F)c1	.	-202	0	-153	3	-81
Cn1c(SC2=CS(=O)(=O)c3ccccc32)nc2ccccc21	.	-88	-3	74*	36	39
O=C(CCOc1ccccc1)Nc1nnc(-c2ccc3c(c2)OCCO3)o1	29	-5	3	7	3	.
CC(C)Oc1ccccc1C1CC(=O)Nc2cc3c(cc21)OCO3 (centres undefined)	.	7	7	76*	-2	53*
COc1ccc(C(=O)N(Cc2ccccc2)Cc2cc3cc4c(cc3[nH]c2=O)OCCO4)cc1	3	-32	-3	55*	0	12
Cc1nnsc1S(=O)(=O)Cc1ccccc1C(F)(F)F	19	10	-1	6	0	.
COc1cc(NC(=O)CSCc2ccc(Cl)cc2)c(C(=O)O)cc1OC	.	5	-4	-5	0	.
CCOc1ccc(Nc2nc(Cc3nnc(SCC(=O)NCc4ccco4)n3CC)cs2)cc1	-8	12	-2	15	0	.
O=C(CCc1ccccc1)c1ccc2c(c1)OCCCO2	22	-128	0	-93	2	.
C/C(=N\NC(=O)c1ccc(OC2OCCOC2Oc2ccc(C(=O)N/N=C(\C)c3ccncc3)cc2)cc1)c1ccncc1 (centres undefined)	12	-47	-1	52*	0	8
CCOc1ccc(NC(=O)CSc2ncc(-c3ccc(F)cc3)n2Cc2ccco2)cc1	42	-3	-3	-12	-2	.
CC(=O)c1ccc2noc(-c3ccc(C)cc3)c2c1	21	1	-2	-14	-1	.
COCCNC(=O)/C(=C/c1ccccc1Cl)c1ccccc1	5	-4	-2	3	-1	.
O=[N+]([O-])c1ccc(Cl)c(S(=O)(=O)NCCc2ccccn2)c1	.	11	-3	-166	-1	19
CSc1nc(C)cc(SCC(=O)N/N=C/c2ccccc2)n1	24	-8	-2	-1	-2	.
Cc1ccc(S(=O)(=O)NCCC(=O)OCC(=O)N2CCCC2=O)cc1C	.	-44	4	9	1	.
S=C(c1ccc(-c2ccc(Cl)cc2)o1)N1CCCCC1	18	-181	0	-171	6	-102
COc1cccc(OC)c1OCCCCc1c(C)n[nH]c1C	-6	-4	-2	-2	-1	.
CC(NS(=O)(=O)c1ccc2c(c1)C(C)(C)C(=O)N2C)c1ccccc1 (centres undefined)	.	-4	-3	-6	1	.
Cc1cc(N)c2ccccc2[n+]1CCCCCCCCCCCCCC[n+]1c(C)cc(N)c2ccccc21	-4	.	.	.	.	.
COc1ccccc1CN=Cc1[nH]c2ccc(Br)c(Cl)c2c1O	60	3	2	-2	0	.

High-throughput results deposited in PubChem by several laboratories.
